# Data taken from PubChem BioAssay.
# Calls of active or inactive are those of the source. Rule as the data show it, unless noted: active = inhibition above about 30%; inactive = the rest.
# Tests used:
# [1] = SK-BR-3 cell growth inhibitors, pilot screen, 24 h, human (AID 572;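 active = viability at or below 10% of carrier control in both of two separate runs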;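 also: compound exposure lasted between 18 and 24 h rather than exactly 24 h; 100% = carrier-treated control wells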); conditions: SK-BR-3 viability, CellTiter-Glo luminescence, at 10 µM, stronger effect = lower value
# [2] = HUVEC growth inhibition – cell-based, human, primary screen (AID 575;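 active = viability at or below 30% in both replicate assays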;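 also: 100% = median of untreated cell wells with 0.1% DMSO on each plate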); conditions: HUVEC proliferation, CellTiter-Glo luminescence, 72 h; at 10 µM; stronger effect = lower value
# In short: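 Material: primary human umbilical vein endothelial cells / Schedule: 72 h exposure, 37 °C, 5% CO2, 30 min RT equilibration / Signal: ATP-based CellTiter-Glo luminescent read / Read-out basis: percent of median DMSO-control luminescence / Control set: 32 DMSO-only cell-control wells (high), 32 MePR drug-control wells (low) per plate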
# [3] = growth inhibitors of H69AR lung tumor, primary screen, human, duplicate replicates (AID 580;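 active = viability at or under a set limit in both replicates, limit being median viability minus 3 SD, cut at about 48% in these data, passing the limit was not always enough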;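 also: 100% = mean luminescence of untreated wells and 0% = no signal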); conditions: H69AR lung tumor cells viability, ATP luminescence, 72 h; at 10 µM; stronger effect = lower value
# [4] = reversal of MRP1-mediated doxorubicin resistance, pilot screen, H69AR cells, doxorubicin co-treatment (AID 601;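 active = viability loss from added drug above about 55%, and viability with drug at most 40%, in both replicates, limit read from the data, passing the limit was not always enough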); conditions: CellTiter-Glo, 72 h, at 10 µM; for differential viability (reversal): stronger effect = higher value
# [5] = 384-well plate pilot, post-Golgi transport modulator project, inhibition of yeast transport mutant growth (AID 636; in the data active = inhibition above about 31%); conditions: absorbance 615 nm, about 18 h, stronger effect = higher value
# [6] = growth suppression of yeast trafficking mutant, preliminary HTS, modulators of trafficking downstream of Golgi apparatus project, 1536-format plate, OD 615 nm (AID 637); conditions: yeast transport mutant growth, absorbance 615 nm, 18 h; stronger effect = higher value
# [7] = H69AR cells + 2 uM doxorubicin, measured here: viability with 2 uM doxorubicin, stronger effect = lower value
# [8] = H69AR cells, compound alone cytotoxicity
Compound,viability [1],viability [2],viability [3],differential viability (reversal) ([4]; H69AR cells + 2 uM doxorubicin),"viability [4, 7]","viability [4, 8]",inhibition [5],inhibition [6]
Cc1cc(-c2ccccc2)nc(SCc2ccc(C(=O)O)o2)n1,121% (inactive),103% (inactive),97.5% (inactive),5.94% (inactive),91.6%,97.5%,-5.6% (inactive),0.73% (inactive)
COc1ccc(CN(CC(=O)NCC2CCCO2)C(=O)CCC(=O)Nc2cc(C)on2)cc1 (centres undefined),77% (inactive),95.1% (inactive),89.4% (inactive),-4.07% (inactive),93.4%,89.4%,4.53% (inactive),9.27% (inactive)
COC(=O)C1=C(C)Nc2ncnn2C1c1ccco1 (centres undefined),80% (inactive),91.8% (inactive),85.9% (inactive),4.73% (inactive),81.2%,85.9%,-8.49% (inactive),4.91% (inactive)
Clc1cccc(Cl)c1COc1ccncc1,88% (inactive),91.5% (inactive),97.2% (inactive),2.84% (inactive),94.3%,97.2%,0.82% (inactive),27.4% (inactive)
C#CCSc1nc(-c2cccs2)ccc1C#N,91% (inactive),95.1% (inactive),71.4% (inactive),-22.5% (inactive),93.9%,71.4%,-0.96% (inactive),21.8% (inactive)
C=CCOc1ccc(C2/C(=C(\O)c3c(C)[nH]c(C(=O)OC)c3C)C(=O)C(=O)N2CCN(C)C)cc1 (centres undefined),95% (inactive),82.7% (inactive),90.2% (inactive),-5.67% (inactive),95.9%,90.2%,0.52% (inactive),11.5% (inactive)
Cc1nnc(SCC(=O)NCc2ccc3c(c2)OCO3)s1,87% (inactive),103% (inactive),101% (inactive),-12.3% (inactive),113%,101%,-2.33% (inactive),5.82% (inactive)
O=C(NCC1CCCO1)c1ccc(C(=O)NCC2CCCO2)cc1 (centres undefined),97% (inactive),108% (inactive),113% (inactive),11.3% (inactive),101%,113%,-6.76% (inactive),-4% (inactive)
COc1cccc(C=Nc2ccc3c(c2)OCCO3)c1O,115% (inactive),79.2% (inactive),83% (inactive),-12% (inactive),95%,83%,1.95% (inactive),-0.33% (inactive)
CCn1c(SCC(=O)NC)nnc1C(C)C,97% (inactive),123% (inactive),94.8% (inactive),8.98% (inactive),85.8%,94.8%,-7.3% (inactive),-4.91% (inactive)
CCOC(=O)c1cc2sc(C)cc2n1CC(=O)Nc1cccc(C)c1C,90% (inactive),99.2% (inactive),91.2% (inactive),-3.05% (inactive),94.2%,91.2%,-5.81% (inactive),-5.82% (inactive)
Cc1ccc(S(=O)(=O)N2CCN(C(=O)N3CCOCC3)C2c2ccc(N(C)C)cc2)cc1 (centres undefined),106% (inactive),96.3% (inactive),110% (inactive),5.79% (inactive),105%,110%,-6.03% (inactive),9.64% (inactive)
O=C(NC(C(=O)c1ccccc1)N1CCOCC1)c1cccs1 (centres undefined),87% (inactive),100% (inactive),96% (inactive),15% (inactive),81%,96%,-1.22% (inactive),-4.36% (inactive)
